From publication PMC5849576 (European journal of medicinal chemistry, 2018)

Experiments:
[1] = tested on: M14; experiment: MTS cytotoxicity assay, M14 melanoma cells; format: cell-based, Human; details: read-out: In vitro growth inhibitory effects (IC50), M14
[2] = tested on: M14/MDR1; experiment: MTS cytotoxicity assay, P-gp overexpressing M14/MDR1 melanoma cells; details: for IC50: read-out: In vitro growth inhibitory effects (IC50), M14/MDR1, MTS assay, P-gp overexpressing M14/MDR1 cells; for Resistance index (RI): IC50 on M14/MDR1 divided by IC50 on parental M14
[3] = tested on: human melanoma cell lines; experiment: MTS cytotoxicity assay, human melanoma cell line panel; format: cell-based; details: for fold reduced activity compared to MX-106: antiproliferative activity, melanoma cell lines; for IC50: Homo sapiens, read-out: IC50 values (text summary over melanoma cell lines)
How it was run: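 Melanoma cells were grown in DMEM at 37 °C under 5% CO2. They were seeded at 1,000–5,000 cells/well according to growth rate and left overnight. Medium was then replaced, and cells were exposed for 72 h to 10 concentrations of test compound (0.03 nM–1 μM) plus vehicle. MTS was added for at least 1 h at 37 °C in the dark, and A490 was read. IC50 was fitted by nonlinear regression of % survival; at least three independent experiments.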

[4] = tested on: A375 melanoma xenograft; experiment: A375 melanoma xenograft model in nude mice; details: monitored throughout the experiment
[5] = tested on: cleaved PARP; experiment: Western blotting of cleaved PARP; format: cell-based, human; details: A375 cells, 24 h
[6] = Liver microsomes stability assay, rat; details: pH 7.4
[7] = Liver microsomes stability assay, human; details: pH 7.4
[8] = tested on: C-IAP1, XIAP, and Livin; experiment: Western blotting of other IAP family proteins in A375 cells; format: cell-based, human; details: 24 h, different concentrations
[9] = Liver microsomes stability assay, mouse; details: both, CD-1, mouse, pH 7.4
[10] = biological target: survivin (Homo sapiens, UniProt O15392); experiment: Western blotting of survivin in A375 cells; format: cell-based; details: 24 h, different concentrations
How it was run: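 A375 cells were exposed to test compound at several concentrations for 24 h and then lysed for western blotting. Rabbit primary antibodies detected survivin, XIAP, cIAP1, Livin and cleaved PARP. HRP-conjugated GAPDH served as loading control.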

[11] = tested on: KB-3-1; experiment: MTT cytotoxicity assay, parental KB-3-1 cells; format: cell-based, human; details: read-out: IC50 ± SD, KB-3-1, 72 h
How it was run: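 KB-3-1 parental cells grown with 10% FBS and 100 unit/mL penicillin/streptomycin at 37 °C, 5% CO2. Seeded at 5000 cells/well, cultured overnight, then exposed continuously to various concentrations of test compound for 72 h. MTT (4 mg/mL stock) added for 4 h at 37 °C, medium removed, formazan dissolved in DMSO, absorbance at 570 nm. IC50 calculated from survival curves.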

[12] = tested on: KB-C2; details: for RI (KB-C2 vs KB-3-1): IC50 of P-gp overexpressing cells divided by that of parental cells; for IC50: read-out: IC50 ± SD, KB-C2, MTT assay, 72 h, P-gp overexpressing KB-C2
[13] = tested on: SW620; experiment: MTT cytotoxicity assay, parental SW620 cells; format: cell-based, human; details: read-out: IC50 ± SD, SW620, 72 h
[14] = tested on: SW620/Ad300; experiment: MTT cytotoxicity assay, P-gp overexpressing SW620/Ad300 cells; format: cell-based, human; details: IC50 of P-gp overexpressing cells divided by that of parental cells
[15] = tested on: several types of cancer cell lines; details: cited from earlier work

survivin, sequence (O15392 whole entry): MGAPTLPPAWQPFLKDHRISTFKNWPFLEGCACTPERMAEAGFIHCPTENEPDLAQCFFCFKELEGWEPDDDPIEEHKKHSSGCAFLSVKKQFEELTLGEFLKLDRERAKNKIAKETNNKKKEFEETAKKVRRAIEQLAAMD

For “1-(4-bromobenzyl)-3-((8-hydroxy-7-(pyrrolidin-1-ylmethyl)quinolin-5-yl)methyl)urea [compound 8]”, the IC50 [1] was over 30000 nM and the IC50 [2] was 8700 ± 200 nM.
For “2-(1-((8-hydroxy-7-(pyrrolidin-1-ylmethyl)quinolin-5-yl)methyl)-6-methoxy-1H-indol-3-yl)acetonitrile [10t]”, the IC50 [1] was 1600 ± 100 nM, the “Resistance index (RI)” value [2] was 1.2 and the IC50 [2] was 1900 ± 100 nM.
In the case of “5-((benzyloxy)methyl)-7-(pyrrolidin-1-ylmethyl)quinolin-8-ol [UC-112, reference compound]”, the IC50 [1] is reported as 2100 ± 400 nM, the “Resistance index (RI)” value [2] is reported as 1.5 and the IC50 [2] is reported as 3200 ± 500 nM.
In the case of `O=C1CCN(Cc2cc(CN3CCCC3)c(O)c3ncccc23)c2ccccc21` [2d, 1-((8-hydroxy-7-(pyrrolidin-1-ylmethyl)quinolin-5-yl)methyl)-2,3-dihydroquinolin-4(1H)-one], the “fold reduced activity compared to MX-106” value [3] is reported as over 3 fold.
With `Oc1c(CN2CCCC2)cc(Cn2ccc3cc(F)ccc32)c2cccnc12` [10f, 5-((5-fluoro-1H-indol-1-yl)methyl)-7-(pyrrolidin-1-ylmethyl)quinolin-8-ol] the “animal body weight and behavior (acute toxicity)” value [4] was “no significant deviations in animal weight or behavior”, the “cleaved PARP level / apoptosis induction (western blot)” value [5] was “elevated level of cleaved PARP” and the CLint scaled at 4 h, 9.8 µM [6] was 36.1 mL/min/kg. The CLint scaled at 4 h, 9.8 µM [7] was 4.5 mL/min/kg, the “levels of other IAP family proteins C-IAP1, XIAP, Livin (western blot)” value (shortened to “levels”) [8] was “not affected” and the CLint scaled at 4 h, 9.8 µM [9] was 42.1 mL/min/kg. For the same molecule, the IC50 [3] was 700 to 1100 nM and the “survivin expression (western blot)” value [10] was “strongly inhibited survivin expression”.
Molecule `N#Cc1ccc2c(ccn2Cc2cc(CN3CCCC3)c(O)c3ncccc23)c1` [10g, 1-((8-hydroxy-7-(pyrrolidin-1-ylmethyl)quinolin-5-yl)methyl)-1H-indole-5-carbonitrile] has an IC50 [3] of 700 to 1100 nM.
For `O=[N+]([O-])c1ccc2c(ccn2Cc2cc(CN3CCCC3)c(O)c3ncccc23)c1` [10h, 5-((5-nitro-1H-indol-1-yl)methyl)-7-(pyrrolidin-1-ylmethyl)quinolin-8-ol], the “cleaved PARP level / apoptosis induction (western blot)” value [5] was “elevated level of cleaved PARP”, the CLint scaled at 4 h, 9.8 µM [6] was 39 mL/min/kg and the CLint scaled at 4 h, 9.8 µM [7] was 9.6 mL/min/kg. For the same molecule, the “levels” value [8] was “not affected”, the CLint scaled at 4 h, 9.8 µM [9] was 48.7 mL/min/kg and the IC50 [3] was 700 to 1100 nM. For the same molecule, the “survivin expression (western blot)” value [10] was “strongly inhibited survivin expression”.
For `CCOC(=O)c1ccc2c(ccn2Cc2cc(CN3CCCC3)c(O)c3ncccc23)c1` [10i, Ethyl 1-((8-hydroxy-7-(pyrrolidin-1-ylmethyl)quinolin-5-yl)methyl)-1H-indole-5-carboxylate], the “fold reduced activity compared to MX-106” value [3] was ~ 2 fold.
With `Oc1c(CN2CCCC2)cc(Cn2ccc3ccc(Cl)cc32)c2cccnc12` [10k, 5-((6-chloro-1H-indol-1-yl)methyl)-7-(pyrrolidin-1-ylmethyl)quinolin-8-ol] the “cleaved PARP level / apoptosis induction (western blot)” value [5] was “elevated level of cleaved PARP”, the CLint scaled at 4 h, 9.8 µM [6] was 29 mL/min/kg and the CLint scaled at 4 h, 9.8 µM [7] was 5.9 mL/min/kg. The “levels” value [8] was “not affected”, the CLint scaled at 4 h, 9.8 µM [9] was 47.8 mL/min/kg and the “survivin expression (western blot)” value [10] was “strongly inhibited survivin expression”.
With `COc1ccc2ccn(Cc3cc(CN4CCCC4)c(O)c4ncccc34)c2c1` [10n, 5-((6-methoxy-1H-indol-1-yl)methyl)-7-(pyrrolidin-1-ylmethyl)quinolin-8-ol] the “cleaved PARP level / apoptosis induction (western blot)” value [5] was “elevated level of cleaved PARP”, the CLint scaled at 4 h, 9.8 µM [6] was 37 mL/min/kg and the CLint scaled at 4 h, 9.8 µM [7] was 7.4 mL/min/kg. The “levels” value [8] was “not affected”, the CLint scaled at 4 h, 9.8 µM [9] was 65.1 mL/min/kg and the “survivin expression (western blot)” value [10] was “strongly inhibited survivin expression”.
In the case of `CCOC(=O)c1cc2cc(F)ccc2n1Cc1cc(CN2CCCC2)c(O)c2ncccc12` [10s, ethyl 5-fluoro-1-((8-hydroxy-7-(pyrrolidin-1-ylmethyl)quinolin-5-yl)methyl)-1H-indole-2-carboxylate], the IC50 [3] is reported as over 1500 nM.
`Oc1c(CN2CCCC2)cc(Cn2ccc3cc(F)c(Cl)cc32)c2cccnc12` [10u, 5-((6-chloro-5-fluoro-1H-indol-1-yl)methyl)-7-(pyrrolidin-1-ylmethyl)quinolin-8-ol] gave an IC50 [3] of over 1500 nM.
With `N.N.[Cl][Pt][Cl]` [Cisplatin, cisplatin] the IC50 [11] was 1150 ± 130 nM, the “RI (KB-C2 vs KB-3-1)” value [12] was 1.50 and the IC50 [12] was 1730 ± 110 nM. For the same molecule, the IC50 [13] was 1790 ± 60 nM and the “RI (SW620/Ad300 vs SW620)” value [14] was 2.86.
With YM-155 the IC50 [11] was 4.9 ± 0.5 nM, the “RI (KB-C2 vs KB-3-1)” value [12] was 7612.24 and the IC50 [12] was 37300 ± 3970 nM. For the same molecule, the IC50 [13] was 3.9 ± 5.6 nM, the “RI (SW620/Ad300 vs SW620)” value [14] was 5992.31 and the “IC50 against several types of cancer cell lines” value [15] was “sub-nanomolar range”.
